OX1R antag-1: human HCRTR1 antagonism. CHO/OX1R cells, Fluo-8 calcium fluorescence, orexin A. inhibition, % at 5 µM. AID 434989. actives 0.43% (n = 330,000). O43613;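 active = inhibition above its plate's threshold, mean inhibition of all tested compounds on the plate plus 3 SD, cut at about 37% in these data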
Target sequence (O43613 whole entry, looked up): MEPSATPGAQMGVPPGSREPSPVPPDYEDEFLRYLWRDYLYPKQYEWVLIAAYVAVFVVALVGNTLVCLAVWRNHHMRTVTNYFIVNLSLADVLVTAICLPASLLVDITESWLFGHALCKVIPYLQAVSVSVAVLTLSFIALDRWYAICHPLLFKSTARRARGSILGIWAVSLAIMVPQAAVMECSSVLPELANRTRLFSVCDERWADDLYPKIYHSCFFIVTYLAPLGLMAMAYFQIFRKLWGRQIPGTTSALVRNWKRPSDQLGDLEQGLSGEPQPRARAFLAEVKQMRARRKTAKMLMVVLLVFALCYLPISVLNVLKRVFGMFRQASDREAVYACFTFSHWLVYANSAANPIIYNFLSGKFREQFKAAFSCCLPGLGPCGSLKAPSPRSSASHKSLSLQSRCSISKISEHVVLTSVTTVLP
TAAR1 agonist: agonists of human TAAR1. Q96RJ0. CHO RD-HGA16 TAAR1, Fluo-8 calcium fluorescence; vehicle wells 0%, saturating PEA agonist 100%. activation, % at 3 µM. actives 0.99% (n = 360,000);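 active = activation above the mean activation of all test compounds in the run plus 3 SD, cut at about 38% in these data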
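Assay system – CHO-derived RD-HGA16 cells with stable Gα16 and human TAAR1 · Compound dosing – one-point dosing at 3 µM (nominal) · Incubation – 17-24 h seeding, 75 min 37 °C dye, 30 min RT · Measured by – kinetic Fluo-8 calcium fluorescence · Control set – DMSO vehicle as 0%, PEA at EC100 as 100% · Repeats – single well for each compound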
GPR7 antagonist: antagonists of human GPR7 (neuropeptides B/W receptor 1); GPR7-expressing cells, fluorescence antagonist assay; P48145; actives 1.1% (n = 290,000); AID 1861; inhibition, % at 4.4 µM; in the data active = inhibition above about 16%, passing the limit was not always enough;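 also: cells stimulated with the agonist NPW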
Target sequence (P48145 whole entry, looked up): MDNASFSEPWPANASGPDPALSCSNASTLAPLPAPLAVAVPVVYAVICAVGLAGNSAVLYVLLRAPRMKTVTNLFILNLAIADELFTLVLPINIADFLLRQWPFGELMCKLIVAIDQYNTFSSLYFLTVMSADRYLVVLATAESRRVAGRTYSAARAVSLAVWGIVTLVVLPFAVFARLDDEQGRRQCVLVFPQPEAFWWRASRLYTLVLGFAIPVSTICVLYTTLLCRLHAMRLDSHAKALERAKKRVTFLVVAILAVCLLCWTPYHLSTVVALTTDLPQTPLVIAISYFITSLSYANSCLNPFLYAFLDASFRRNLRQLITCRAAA
OX1R antag-2: OX1R (human) antagonism; inhibition, % at 6.6 µM; OX1R-expressing cells, FRET antagonist read-out; AID 485270; actives 1.8% (n = 330,000); in the data active = inhibition mostly above about 38%, no sharp cut-off; inactive = mostly below about 40%
TAAR1 antag: antagonists of human TAAR1. Q96RJ0. CHO RD-HGA16 TAAR1, Fluo-8 calcium fluorescence, antagonist. inhibition, % at 3 µM. actives 1.5% (n = 360,000);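 active = inhibition above a per-plate cutoff, the mean inhibition of test compounds on that plate plus 3 SD, cut at about 49% in these data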
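Test system – hTAAR1-expressing CHO RD-HGA16 cells, Gα16-coupled · Reagent – β-PEA at EC80 concentration, post-compound challenge · Compound dosing – 3 µM, single point · Timing – 140 s kinetic read after compound, 140 s after agonist · Detection – Fluo-8 intracellular calcium dye fluorescence, real-time kinetic reads · Control set – DMSO and EC80 PEA controls · Repeats – n of 1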
CHO parental Ca: signal in parental CHO cells, OX1R antagonist counter-screen; parental CHO-K1, ATP-induced calcium, Fluo-8 fluorescence; AID 463079; actives 0.63% (n = 330,000); inhibition, % at 5.6 µM;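 active = inhibition above that plate's mean sample inhibition plus 3 SD, cut at about 26% in these data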
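material = parental CHO cells | also added = ATP as calcium-mobilizing challenge | dosing = single point at 5.6 µM | detection = intracellular calcium via Fluo-8 no-wash fluorescent dye | read-out = % inhibition | benchmarks = low control ATP plus DMSO, high control DMSO only | repeats = one well per compound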
OX1R Ca confirm: OX1R (human) antagonism, confirmed | shares compounds with OX1R antag-1 | CHO/OX1R cells, orexin A calcium Fluo-8 fluorescence | inhibition, % at 5 µM | actives 38% (n = 1,100) | AID 492963; in the data active = inhibition above about 29%
CHO Ca triplic: counter-screen for OX1R antagonists: effect in parental CHO cells; inhibition, % at 5.6 µM; parental CHO-K1, ATP-induced calcium, Fluo-8 fluorescence; actives 9.3% (n = 1,100); shares compounds with OX1R antag-1; AID 492965;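 active = inhibition above a per-plate limit, the mean inhibition of that plate's test compounds plus 3 SD, cut at about 25% in these data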
OX1R HTRF confirm: OX1R (human) antagonism, HTRF confirmed; OX1R-expressing cells, HTRF antagonist assay; shares compounds with OX1R antag-2; inhibition, % at 6.6 µM; actives 49% (n = 1,800); in the data active = inhibition above about 55%;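 also: CHO cells expressing OX1R stimulated with orexin A at about EC80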
CHO-K1 HTRF cnt: counter-screen: parental CHO-K1 HTRF response. shares compounds with OX1R antag-2. parental CHO-K1 cells, HTRF counterscreen. inhibition, % at 6.6 µM. actives 48% (n = 1,800); in the data active = inhibition above about 17%
TAAR1 nonsel count: nonselective antagonist in TAAR1 antagonist counter-screen | shares compounds with TAAR1 antag | counterscreen cell line, calcium fluorescence, antagonist mode | inhibition, % at 3 µM | actives 77% (n = 2,400) | AID 651780; in the data active = inhibition above about 22%;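 also: CHO-Ga16 host cells stimulated with ATP at an EC80 level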
TAAR1 antag conf: confirmation of human TAAR1 antagonists; shares compounds with TAAR1 antag; TAAR1-expressing cells, fluorescence antagonist read-out; inhibition, % at 3 µM; actives 40% (n = 2,400); in the data active = inhibition above about 49%;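 also: CHO-Ga16 host cells challenged with agonist PEA near its EC80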
Ga16 nonsel ag: nonselective Ga16 agonism, counter-screen | Ga16-expressing cells, calcium fluorescence, agonist counterscreen | activation, % at 3 µM | actives 18% (n = 2,400) | AID 651953 | shares compounds with TAAR1 antag; in the data active = activation above about 12%
TAAR1 ag counter: TAAR1 agonism, antagonist counter-screen | shares compounds with TAAR1 antag | hTAAR1 cell line, fluorescence activation, agonist mode | activation, % at 3 µM | actives 2% (n = 2,400) | AID 651955; in the data active = activation above about 37%;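 also: CHO cells stably expressing TAAR1 with calcium dye readout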
Hits are given with their value; i = inactive; nt = no result given. Compounds with a hit are over-represented: about 4.5% of the library has one in this group of screens.

SMILES | OX1R antag-1 | TAAR1 agonist | GPR7 antagonist | OX1R antag-2 | TAAR1 antag | CHO parental Ca | OX1R Ca confirm | CHO Ca triplic | OX1R HTRF confirm | CHO-K1 HTRF cnt | others
COc1ccc(-c2cn3c(C)c(C(=O)Nc4cccc(NC(C)=O)c4)sc3n2)cc1 | i | i | i | i | 50 | i | i | i | nt | nt | TAAR1 nonsel count=27;TAAR1 antag conf=i;Ga16 nonsel ag=13;TAAR1 ag counter=i
COc1ccccc1OCCCc1c(C)n[nH]c1C | i | i | i | i | i | i | nt | nt | nt | nt
O=C(NC(Cc1c[nH]c2ccccc12)C(=O)N/N=C/c1cccnc1)c1cccs1 (stereo not drawn) | i | i | i | 71.0 | i | i | i | i | i | i
COc1ccc(/C=N/NC(=O)c2nnn(-c3nonc3N)c2CN(C)c2ccccc2)cc1 | 44.4 | i | i | 49.6 | i | i | 31.2 | i | 83.0 | i
COc1ccc2c(COC(=O)[C@H](C)NS(=O)(=O)c3ccccc3F)cc(=O)oc2c1 | i | i | nt | i | i | i | nt | nt | nt | nt
O=[N+]([O-])c1ccc(N/N=C/c2ccccc2O)cc1 | i | i | i | i | 79 | i | i | i | nt | nt | TAAR1 nonsel count=27;TAAR1 antag conf=84;Ga16 nonsel ag=i;TAAR1 ag counter=52
COc1ccc(CCNC(=O)COc2ccc(-c3ccccc3)cc2)cc1OC | i | i | i | 75 | i | i | 38 | 39 | 82 | i
CC(=O)c1ccc(Sc2nnnn2-c2ccccc2)c([N+](=O)[O-])c1 | i | i | i | i | i | i | nt | nt | nt | nt
COc1cccc(NC(=O)CN2C(=O)C(c3ccc(C)cc3)=NC23CCCCCC3)c1 | 41.4 | i | i | 75.2 | i | i | 47.4 | i | 87.2 | i
CN(Cc1c(C(=O)N/N=C/c2cccc(Cl)c2)nnn1-c1nonc1N)c1ccccc1 | i | i | i | i | i | i | i | i | nt | nt
COC(=O)[C@H](CC(C)C)NS(=O)(=O)N(Cc1ccccc1)[C@@H](CC(C)C)C(=O)OC | i | i | nt | 48.3 | i | i | i | i | i | i
Cc1ccc(-c2ccc(/C=N\NC(=O)C3C(=O)NCC3c3ccccc3)o2)cc1Cl (stereo not drawn) | i | i | i | 69.5 | i | i | 48.3 | i | 60.9 | i
CC(C)(C)C(=O)Nc1sc2c(c1-c1nc3ccccc3[nH]1)CCCC2 | 79.6 | i | i | 55.8 | i | i | i | i | 55.6 | i
CC(CNC(=O)CCC(=O)N1CCOc2ccccc21)c1ccccc1 (stereo not drawn) | i | i | i | i | i | i | nt | nt | nt | nt
COCCCNC(=O)CN1C(=O)/C(=C\c2ccc(C)cc2)Sc2ccccc21 | i | i | i | 78 | i | i | nt | nt | i | i
COc1ccccc1-c1nc(SCC(=O)N2CCC(C(N)=O)CC2)n[nH]1 | i | i | nt | i | i | i | nt | nt | nt | nt
Cc1nc2ccc(-c3nc4ccccc4o3)cc2[nH]1 | 49.9 | i | i | 105.0 | i | i | 33.4 | i | 93.6 | i
NC(=S)N/N=C/c1ccccc1OCc1cccc(Cl)c1 | 54.3 | nt | i | 80.6 | nt | i | 35.4 | i | 80.9 | i
CC(C)N(Cc1nc(-c2ccccc2)no1)C(=O)CN(C)S(=O)(=O)c1ccccc1 | i | i | i | i | i | i | nt | nt | nt | nt
C[C@@H](NC(=O)c1nc[nH]c1C(=O)NCCCCCNC(=O)OC(C)(C)C)c1ccccc1 | i | i | nt | i | i | i | nt | nt | nt | nt
CC(C(=O)NCCN1C(=O)S/C(=C\c2cccnc2)C1=O)N1C(=O)c2ccccc2C1=O (stereo not drawn) | i | i | i | 79 | i | i | nt | nt | 64 | 40
COc1cc(/C=N/NC(=O)CCn2nnc3ccccc32)ccc1O | i | i | i | i | i | i | nt | nt | nt | nt
CCC[C@@H](NS(=O)(=O)c1ccc(C)cc1)C(=O)Oc1ccc2c3c(c(=O)oc2c1)CCC3 | i | i | i | i | 90 | i | 39 | i | nt | nt | TAAR1 nonsel count=47;TAAR1 antag conf=70;Ga16 nonsel ag=i;TAAR1 ag counter=i
CCCCn1c(N)c(N(CC(C)C)C(=O)C2CCCO2)c(=O)[nH]c1=O (stereo not drawn) | i | i | nt | i | i | i | nt | nt | nt | nt
Cc1ccc(S(=O)(=O)N2[C@@H](c3cccc(Cl)c3)C(C(=O)O)=CC[C@H]2c2ccc3c(c2)OCO3)cc1 | i | i | nt | 83 | i | i | nt | nt | 87 | i
SMILES | OX1R antag-1 | TAAR1 agonist | GPR7 antagonist | OX1R antag-2 | TAAR1 antag | CHO parental Ca | OX1R Ca confirm | CHO Ca triplic | OX1R HTRF confirm | CHO-K1 HTRF cnt | others
CCN(C(=O)CSc1nc(-c2cccs2)nc2ccccc12)C1CCS(=O)(=O)C1 (stereo not drawn) | i | i | nt | i | i | i | nt | nt | nt | nt
CSc1cccc(NC(=O)C2CCCN(S(=O)(=O)c3ccc(F)cc3)C2)c1 (stereo not drawn) | 53 | i | 19 | 84 | 56 | i | 55 | i | 79 | i | TAAR1 nonsel count=23;TAAR1 antag conf=i;Ga16 nonsel ag=i;TAAR1 ag counter=i
CCNC(=O)C1(C)CCCN(CCOc2ccc(OC)cc2)C1 (stereo not drawn) | nt | i | nt | nt | i | nt | nt | nt | nt | nt
Cc1nnsc1C(=O)NC1CCCc2c1cnn2-c1ccccc1F (stereo not drawn) | i | i | i | i | i | i | nt | nt | nt | nt
O=C(Nc1ccccc1-c1nnn(CC(=O)N2CCOCC2)n1)c1ccccc1F | i | i | i | i | i | i | nt | nt | nt | nt
Cc1ccc(C2=NC(C)(C)N=C2SCC(=O)Nc2ccc(Cl)cc2)cc1 | i | i | i | i | i | i | nt | nt | nt | nt
O=C(c1ccncc1)c1ccc(N2CCN(C3CC(=O)N(Cc4ccccc4)C3=O)CC2)cc1 (stereo not drawn) | i | i | i | 71 | 51 | i | i | i | i | i | TAAR1 nonsel count=26;TAAR1 antag conf=i;Ga16 nonsel ag=i;TAAR1 ag counter=i
O=C(Oc1ccc(/C=N/NC(=O)c2ccccc2F)cc1)c1ccccc1 | i | i | i | i | i | i | nt | nt | nt | nt
Cc1ccsc1C(=O)OCC(=O)N(Cc1ccccc1)C(C)C | 39.9 | i | nt | 76.2 | i | i | i | i | 67.5 | i
